PFA and ED50 data for 15 compounds are collected here from ChEMBL document CHEMBL1124808, “The synthesis and antiallergy activity of 1-(aryloxy)-4-(4-arylpiperazinyl)-2-butanol derivatives” (1990).

Assay type in all cases: functional
In test [1] the test system is Rattus norvegicus. Kind of test: Percent change in volume of foot edema of test compound to that of positive control was determined at a dose of 10 mg/kg in rat; […].
In test [2] the test system is Rattus norvegicus. As to the kind of experiment: Percent change in volume of foot edema of test compound to that of positive control was determined at a dose of 31.6 mg/kg in rat; […]/-69.
Test [3] relates to Rattus norvegicus. As to the kind of experiment: Oral Antiallergic activity in the passive foot anaphylaxis (PFA) assay of various amines at the dose of 3.16 mg/kg; -33/-84.
Test [4] deals with Rattus norvegicus. Kind of test: Percent change in volume of foot edema of test compound to that of positive control was determined at a dose of 10 mg/kg in rat; -9/-80.
The test system of test [5] is Rattus norvegicus. As to the kind of experiment: Percent change in volume of foot edema of test compound to that of positive control was determined at a dose of 31.6 mg/kg in rat; -61/-63.
The test system of test [6] is Rattus norvegicus. As to the kind of experiment: Percent change in volume of foot edema of test compound to that of positive control was determined at a dose of 10 mg/kg in rat; -61/-88.
Test [7] deals with Rattus norvegicus. Kind of test: Percent change in volume of foot edema of test compound to that of positive control was determined at a dose of 31.6 mg/kg in rat; -75/-83.
In test [8] the test system is Rattus norvegicus. Kind of test: Oral Antiallergic activity in the passive foot anaphylaxis (PFA) assay of various amines at the dose of 3.16 mg/kg; -38/-78.
Test [9] concerns Rattus norvegicus. Kind of test: Percent change in volume of foot edema of test compound to that of positive control was determined at a dose of 31.6 mg/kg in rat; -23/-81.
For test [10], the system named is Rattus norvegicus. Kind of test: Percent change in volume of foot edema of test compound to that of positive control was determined at a dose of 10 mg/kg in rat; -11/-65.
In test [11] the test system is Rattus norvegicus. Kind of test: Percent change in volume of foot edema of test compound to that of positive control was determined at a dose of 31.6 mg/kg in rat; -66/-66.
For test [12], the system named is Rattus norvegicus. Kind of test: Percent change in volume of foot edema of test compound to that of positive control was determined at a dose of 31.6 mg/kg in rat; -35/-69.
Test [13] relates to Rattus norvegicus. Kind of test: Percent change in volume of foot edema of test compound to that of positive control was determined at a dose of 31.6 mg/kg in rat; -17/-70.
Test [14] has as its system Rattus norvegicus. Kind of test: Percent change in volume of foot edema of test compound to that of positive control was determined at a dose of 10 mg/kg in rat; +14/-44.
Test [15] deals with Rattus norvegicus. Kind of test: Percent change in volume of foot edema of test compound to that of positive control was determined at a dose of 31.6 mg/kg in rat; -48/-84.
The species entered for test [16] is Cavia porcellus. As to the kind of experiment: Dose that protects 50% of guinea pig from collapse was determined in guinea pig anaphylaxis assay. The settings on record: read-out: PD50. The method, boiled down:
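Guinea pigs dosed by gavage (10 mL/kg) with compound in 0.5% Tween 80/water; reference theophylline 100 mg/kg po. At 1–24 h, exposed in chamber to aerosolized 1% (w/v) egg albumin at 10 L air/min for up to 5 min; protected if no collapse within 5 min. PD50 by Litchfield and Wilcoxon.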

The test system of test [17] is Rattus norvegicus. As to the kind of experiment: Percent change in volume of foot edema of test compound to that of positive control was determined at a dose of 10 mg/kg in rat; -34/-78.
Test [18] has as its system Rattus norvegicus. As to the kind of experiment: Percent change in volume of foot edema of test compound to that of positive control was determined at a dose of 31.6 mg/kg in rat; -88/-75.
Test [19] has as its system Rattus norvegicus. As to the kind of experiment: Percent change in volume of foot edema of test compound to that of positive control was determined at a dose of 10 mg/kg in rat; -10/-44.
For test [20], the system named is Rattus norvegicus. As to the kind of experiment: Percent change in volume of foot edema of test compound to that of positive control was determined at a dose of 31.6 mg/kg in rat; -54/-44.
Test [21] relates to Rattus norvegicus. Kind of test: Percent change in volume of foot edema of test compound to that of positive control was determined at a dose of 31.6 mg/kg in rat; 39/-78.
Test [22] relates to Rattus norvegicus. As to the kind of experiment: Percent change in volume of foot edema of test compound to that of positive control was determined at a dose of 31.6 mg/kg in rat; -40/-81.
The subject of test [23] is Rattus norvegicus. As to the kind of experiment: Percent change in volume of foot edema of test compound to that of positive control was determined at a dose of 10 mg/kg in rat; -53/-76.
Test [24] has as its system Rattus norvegicus. Kind of test: Percent change in volume of foot edema of test compound to that of positive control was determined at a dose of 3.16 mg/kg in rat; -50/-84.
For test [25], the system named is Rattus norvegicus. As to the kind of experiment: Percent change in volume of foot edema of test compound to that of positive control was determined at a dose of 31.6 mg/kg in rat; -83/-69.
The test system of test [26] is Rattus norvegicus. Kind of test: Percent change in volume of foot edema of test compound to that of positive control was determined at a dose of 10 mg/kg in rat; -55/-63.
The subject of test [27] is Rattus norvegicus. Kind of test: Percent change in volume of foot edema of test compound to that of positive control was determined at a dose of 3.16 mg/kg in rat; -36/-80.
The subject of test [28] is Rattus norvegicus. Kind of test: Percent change in volume of foot edema of test compound to that of positive control was determined at a dose of 31.6 mg/kg in rat; -78/-69.
For test [29], the system named is Rattus norvegicus. Kind of test: Percent change in volume of foot edema of test compound to that of positive control was determined at a dose of 31.6 mg/kg in rat; -15/-60.

SMILES strings stand for the structures.

Consider `Cc1cc(OCC(O)CCN2CCN(c3ccccc3)CC2)ccc1Cl` (stereo unspecified), for which the PFA in test [1] is reported as -45; in test [2], -71; in test [3], -33.

As to `OC(CCN1CCN(c2ccc(Cl)c(Cl)c2)CC1)COc1ccccc1` (stereo unspecified), the PFA in test [4] is -9; in test [5] it was -61.

As for `CC(=O)c1ccc(N2CCN(CCC(O)COc3ccc(Cl)cc3)CC2)cc1` (stereo unspecified), the figures for the PFA in test [6], in [7] and in test [8] were -61, -75 and -38, respectively.

In the case of `OC(COc1ccccc1)CN1CCN(c2ccccc2)CC1` (stereo unspecified), in [9], the PFA is reported as -23.

As for `Cc1ccc(OCC(O)CCN2CCN(c3ccccc3)CC2)cc1` (stereo unspecified), the PFA was -11 in test [10] and -66 in [11].

On to `OC(CCN1CCN(c2ccccc2)CC1)COc1cccc2ccccc12` (stereo unspecified), for which the PFA in [12] is -35.

`OC(CCOc1ccccc1)CN1CCN(c2ccccc2)CC1` (stereo unspecified) returned a PFA in test [13] of -17.

For the compound `Cc1cc(C)cc(OCC(O)CCN2CCN(c3ccccc3)CC2)c1` (stereo unspecified), the PFA in test [14] is listed as 14; in test [15], -48.

On to `OC(CCN1CCN(c2ccccc2)CC1)COc1ccccc1` (stereo unspecified), for which the ED50 in [16] came out at 40 mg/kg. Moreover, the PFA in test [17] was -34; in test [18], -88.

Regarding `COc1ccc(OCC(O)CCN2CCN(c3ccccc3)CC2)cc1` (stereo unspecified), the values for the PFA in test [19] and in [20] were -10 and -54, respectively.

In turn, `OC(CCN1CCN(c2cccc(C(F)(F)F)c2)CC1)COc1ccccc1` (stereo unspecified) gave a PFA in test [21] of 39.

Take `c1ccc(OCCN2CCN(c3ccccc3)CC2)cc1`: the PFA in [22] is recorded as -40.

As to `OC(CCN1CCN(c2ccccc2)CC1)COc1ccc(Cl)cc1` (stereo unspecified), the ED50 in test [16] is 6.69 mg/kg. Also, the figures for the PFA in [23], in test [24] and in [25] were -53, -50 and -83, respectively.

For `OC(CCN1CCN(c2ccc(F)cc2)CC1)COc1ccc(Cl)cc1` (stereo unspecified), the figures for the PFA in test [26], in [27] and in [28] were -55, -36 and -78, respectively.

On to `CN(C)CCOC(c1ccccc1)c1ccccc1` [DIPHENHYDRAMINE], for which the ED50 in [16] came to 23.3 mg/kg. Besides, the PFA in test [29] is -15.
